In the library only some 4.6% were active in any assay of this set; here they are far more common.
TAAR1 antagonist = human TAAR1 antagonists, primary screen, Fluo-8 calcium fluorescence, CHO RD-HGA16 cells | antagonist | inhibition, % at 3 µM | 360,000 tested, 1.5% active | Trace amine-associated receptor 1 (Homo sapiens), Q96RJ0;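 active = inhibition above a per-plate cutoff, the mean inhibition of test compounds on that plate plus 3 SD, cut at about 49% in these data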;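 also: 0% = DMSO plus EC80 beta-PEA response and 100% = DMSO alone without agonist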
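test system = CHO RD-HGA16 cells bearing hTAAR1 | replication = singlicate | controls = DMSO-only wells and EC80 β-PEA-stimulated wells | reagent = EC80 β-phenethylamine stimulus | read-out basis = percent inhibition of PEA-evoked calcium signal, max/basal emission ratio | schedule = seeding 17-24 h prior, 75-min 37 °C, 30-min RT dye loading | signal = kinetic Fluo-8 calcium fluorescence measurement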
TAAR1 agonist = human TAAR1 agonists, primary screen, Fluo-8 calcium fluorescence, CHO RD-HGA16 cells; vehicle wells 0%, saturating PEA agonist 100%; 360,000 tested, 0.99% active; Trace amine-associated receptor 1 (Homo sapiens), Q96RJ0; activation, % at 3 µM;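 active = activation above the mean activation of all test compounds in the run plus 3 SD, cut at about 38% in these data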
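Test system: RD-HGA16 (CHO) cells co-expressing Gα16 and hTAAR1 | Doses: Single dose, 3 µM | Schedule: 17-24 h seeding, 75 min 37 °C dye, 30 min RT | Evaluation: % activation from peak over basal fluorescence ratio, DMSO-to-PEA scaled | Technique: Kinetic Fluo-8 calcium fluorescence | Benchmarks: Low control DMSO, high control PEA (EC100)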
GPR7 antag = GPR7 receptor antagonists, primary screen, cell-based, fluorescence, single concentration | inhibition, % at 4.4 µM | GPR7-expressing cells, fluorescence antagonist assay | 290,000 tested, 1.1% active | Neuropeptides B/W receptor type 1 (Homo sapiens), P48145; in the data active = inhibition above about 16%, passing the limit was not always enough;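 also: cells stimulated with the agonist NPW; 0% = agonist with vehicle and 100% = vehicle without agonist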
Target sequence (P48145 whole entry, looked up): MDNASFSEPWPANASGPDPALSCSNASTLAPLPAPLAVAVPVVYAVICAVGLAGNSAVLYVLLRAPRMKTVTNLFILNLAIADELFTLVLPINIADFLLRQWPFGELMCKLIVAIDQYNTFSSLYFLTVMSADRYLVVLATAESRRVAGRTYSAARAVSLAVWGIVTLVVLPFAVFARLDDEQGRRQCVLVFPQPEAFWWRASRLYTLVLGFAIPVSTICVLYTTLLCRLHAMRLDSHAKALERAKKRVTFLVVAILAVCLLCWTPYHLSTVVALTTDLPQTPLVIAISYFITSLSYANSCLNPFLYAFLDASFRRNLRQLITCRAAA
OX1R antag-1 = OX1R (HCRTR1) antagonists, primary screen, fluorescence, CHO/OX1R cells, Fluo-8 calcium, orexin A. inhibition, % at 5 µM. Fluo-8 calcium fluorescence. AID 434989, 2010. 330,000 tested, 0.43% active;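 active = inhibition above its plate's threshold, mean inhibition of all tested compounds on the plate plus 3 SD, cut at about 37% in these data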;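 also: 0% = orexin A challenge wells and 100% = SB-334867-A antagonist wells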
Target sequence (O43613 whole entry, looked up): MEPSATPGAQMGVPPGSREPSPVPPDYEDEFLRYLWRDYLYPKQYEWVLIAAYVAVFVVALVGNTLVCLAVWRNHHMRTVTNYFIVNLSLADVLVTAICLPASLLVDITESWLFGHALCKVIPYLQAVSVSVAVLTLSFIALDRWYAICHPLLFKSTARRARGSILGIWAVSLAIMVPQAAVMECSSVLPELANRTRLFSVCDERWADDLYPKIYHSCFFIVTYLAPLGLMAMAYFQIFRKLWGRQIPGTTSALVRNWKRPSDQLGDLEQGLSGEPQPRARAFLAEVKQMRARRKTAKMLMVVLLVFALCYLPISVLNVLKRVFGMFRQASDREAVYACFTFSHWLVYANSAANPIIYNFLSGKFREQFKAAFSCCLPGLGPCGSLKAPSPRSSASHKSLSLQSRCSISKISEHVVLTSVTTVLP
OX1R antag-2 = antagonists of human orexin 1 receptor (OX1R). Orexin/Hypocretin receptor type 1 (Homo sapiens), O43613. OX1R-expressing cells, FRET antagonist read-out. inhibition, % at 6.6 µM. 330,000 tested, 1.8% active; in the data active = inhibition mostly above about 38%, no sharp cut-off; inactive = mostly below about 40%;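 also: 0% = agonist challenge alone and 100% = reference antagonist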
CHO parental Ca = ATP-evoked calcium signal inhibitors, parental CHO, primary screen, counter-screen for OX1R antagonist project, cell-based, fluorescence, Fluo-8 calcium dye; parental CHO-K1, ATP-induced calcium, Fluo-8 fluorescence; inhibition, % at 5.6 µM; 330,000 tested, 0.63% active; AID 463079, 2010;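 active = inhibition above that plate's mean sample inhibition plus 3 SD, cut at about 26% in these data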;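 also: 0% = ATP-challenged DMSO wells and 100% = DMSO wells without ATP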
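Measured by: calcium-sensitive Fluo-8 fluorescence / Test system: CHO parental line / Controls: ATP-challenged DMSO wells low, unchallenged DMSO wells high / Measure: % inhibition / Compound: single nominal dose of 5.6 µM per compound / Replicates: single well per compound, no replicates / Reagent: ATP as calcium-mobilizing challenge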
TAAR1 nonsel count = nonselective antagonists in TAAR1 counter-screen cells, counter-screen for hTAAR1 antagonist project, cell-based, fluorescence, calcium. shares compounds with TAAR1 antagonist. counterscreen cell line, antagonist mode. 2,400 tested, 77% active. inhibition, % at 3 µM; in the data active = inhibition above about 22%;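 also: CHO-Ga16 host cells stimulated with ATP at an EC80 level; 0% = agonist EC80 plus vehicle and 100% = vehicle without agonist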
TAAR1 ant conf = human TAAR1 antagonists, retest of hits, confirmation, cell-based, fluorescence | AID 651785, 2012 | 2,400 tested, 40% active | TAAR1-expressing cells, fluorescence antagonist read-out | shares compounds with TAAR1 antagonist | inhibition, % at 3 µM; in the data active = inhibition above about 49%;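 also: CHO-Ga16 host cells challenged with agonist PEA near its EC80; 0% = agonist at EC80 plus vehicle and 100% = vehicle with no agonist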
Ga16 nonsel ag = calcium activation in Ga16-expressing cells, counter-screen for TAAR1 antagonist project, cell-based, fluorescence; shares compounds with TAAR1 antagonist; activation, % at 3 µM; AID 651953, 2012; 2,400 tested, 18% active; agonist counterscreen; in the data active = activation above about 12%;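 also: 0% = vehicle wells and 100% = saturating stimulus response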
TAAR1 ag counter = TAAR1 activation by candidate antagonists – cell-based, fluorescence, counter-screen for TAAR1 antagonist project. shares compounds with TAAR1 antagonist. AID 651955, 2012. 2,400 tested, 2% active. hTAAR1 cell line, agonist mode. activation, % at 3 µM; in the data active = activation above about 37%;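 also: CHO cells stably expressing TAAR1 with calcium dye readout; 0% = DMSO vehicle and 100% = full agonist response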
Active calls of the source: *; . = no result given.

SMILES	TAAR1 antagonist	TAAR1 agonist	GPR7 antag	OX1R antag-1	OX1R antag-2	CHO parental Ca	TAAR1 nonsel count	TAAR1 ant conf	Ga16 nonsel ag	TAAR1 ag counter
COc1ccc(CCNC(=O)C(=O)NCC2OCCN2S(=O)(=O)c2ccccc2)cc1OC (stereo not drawn)	-17.1	2.7	-1.6	-5.2	20.8	-6.1	.	.	.	.
COc1ccc(-c2nnc(NC(=O)CS(=O)(=O)c3ccc(F)cc3)o2)c(OC)c1	-19.6	0.6	.	-6.6	25.9	-23.4	.	.	.	.
COc1ccc(OCC(=O)NNC(=S)NC(=O)c2ccc([N+](=O)[O-])cc2)cc1	-7.6	1.5	-10.6	-14.3	33.6	-4.6	.	.	.	.
COc1ccc(C(=O)N[C@H](C(=O)Nc2cccc(S(=O)(=O)N3CCOCC3)c2)C(C)C)cc1	-1.7	2.7	.	.	.	.	.	.	.	.
Cc1ccc(NC(=O)CCC(=O)NN=Cc2ccc(C)o2)c(C)c1	-18.7	1.1	.	.	.	.	.	.	.	.
COc1cc(OC)c(N(C)S(=O)(=O)c2cccc(C(=O)Nc3nccs3)c2)cc1Cl	63.0*	9.5	.	6.8	22.3	-13.4	28.3*	45.0	7.6	3.0
O=C1N[C@@H](c2ccccc2)COC(=O)[C@@H](Cc2ccc(F)cc2)C/C=C\C[C@H]1CC(=O)N(CCO)Cc1ccccc1	58.8*	31.1	.	16.3	8.8	-21.3	36.5*	57.7*	13.6*	12.7
CC(C(=O)Nc1nc(-c2ccc(F)cc2)cs1)N1C(=O)C2CC=CCC2C1=O (stereo not drawn)	78.0*	19.4	.	3.7	27.2	5.5	40.3*	65.1*	12.4*	11.8
Cc1ccc(/C=C/C(=O)c2ccccc2O)cc1	1.5	-1.5	7.7	-20.5	15.7	-15.7	.	.	.	.
O=C(Cc1ccccc1)Nc1cccc(-c2nc3ncccc3o2)c1	24.2	14.8	-8.6	-15.7	15.9	-18.1	.	.	.	.
COc1ccccc1CN(C)C(=O)c1ccc(S(=O)(=O)Nc2c(C)n(C)n(-c3ccccc3)c2=O)cc1	50.1*	8.2	.	-37.1	3.6	-26.8	19.9	36.4	5.3	3.6
CCOC(=O)c1c(C)[nH]c(C(=O)COC(=O)CNS(=O)(=O)c2ccc(C)cc2)c1C	75.5*	12.0	.	-1.3	10.2	-7.7	39.0*	52.2*	10.4	10.6
O=C(O)C1CCCN1C(=O)c1cccc(Cl)c1 (stereo not drawn)	-21.1	1.9	.	.	.	.	.	.	.	.
COc1ccc(OC)c(NC(=O)Nc2nnc(COCCO)s2)c1	10.1	0.1	.	.	.	.	.	.	.	.
COc1ccc(C(=O)Nc2cccc(NC(=O)c3ccc(OC)c(OC)c3)n2)cc1OC	62.1*	25.2	-1.7	-13.6	13.8	-4.5	35.3*	54.8*	10.5	7.4
Cc1ccc(C)c(S(=O)(=O)N2CCCC2CNC(=O)C(=O)NCCc2ccccc2)c1 (stereo not drawn)	68.5*	19.8	.	-2.8	38.1*	-22.2	30.7*	47.2	11.3	35.1
C=CCCC1CN(Cc2ccc(OC)cc2)S(=O)(=O)c2c(cccc2N(C)S(=O)(=O)c2ccc(C)cc2)O1 (stereo not drawn)	-2.6	-0.5	.	.	.	.	.	.	.	.
Cc1ccc(NC(=O)c2nc[nH]c2C(=O)NCCCCCCNC(=O)c2[nH]cnc2C(=O)Nc2ccc(C)cc2)cc1	-6.8	2.8	.	-7.5	1.6	-5.0	.	.	.	.
Nc1nnc(Sc2ccc(Cl)cc2[N+](=O)[O-])s1	-5.3	8.2	19.8	-11.1	11.0	-7.8	.	.	.	.
COc1ccccc1-c1noc(CCC(=O)Nc2cccc(C)c2)n1	5.1	17.1	3.6	-10.2	23.5	-30.9	.	.	.	.
Cc1ccc2c(c1)C(=O)C(=O)N2Cc1ccc(Br)cc1	82.0*	18.2	.	-7.6	2.6	-12.7	19.3	43.1	7.5	-0.1
COc1ccc(CSc2ccc(-c3nc4ccccn4c3NCc3ccccc3)cc2OC)cc1	71.4*	17.6	.	-34.0	27.9	-3.4	30.2*	47.6	3.8	8.9
Cc1ccc(NC(=O)c2cc(C(C)(C)C)nn2Cc2ccccc2)cc1	61.0*	6.1	-20.3	-17.4	11.9	-17.1	24.3*	41.5	5.3	1.4
O=C(c1ccc(CS(=O)Cc2ccccc2Cl)o1)N1CCN(c2ccccn2)CC1 (stereo not drawn)	48.7*	17.1	13.4	-34.2	-3.4	-27.4	15.3	31.6	7.6	6.1
O=C(Nc1cccc(-c2cnc3ccccc3n2)c1)C1CC(=O)N(c2ccccc2)C1 (stereo not drawn)	80.2*	19.6	-10.9	-25.4	9.1	-14.8	45.4*	62.6*	15.6*	17.5
CS(=O)(=O)N1CCN(C(=O)c2cc(-c3cccnc3)nc3ccc(Cl)cc23)CC1	33.5	13.7	-5.0	-25.2	22.5	-16.4	.	.	.	.
Nc1ncnc2c1ncn2[C@@H]1O[C@H](C(=O)NCC2CCN(Cc3ccccc3)CC2)[C@@H](O)[C@H]1O	0.8	0.0	.	.	.	.	.	.	.	.
CCOC(=O)N1CCN(C(=O)CSCC(=O)Nc2nc(-c3ccc(OC)cc3)cs2)CC1	-7.2	11.8	5.9	-27.0	5.4	-20.1	.	.	.	.
COc1cc(/C=N/NC(=O)c2ccccn2)ccc1OC(=O)c1ccccc1Br	70.5*	6.9	-22.6	-19.7	10.3	-25.9	34.5*	53.0*	8.6	5.2
CN(C)S(=O)(=O)c1cc(NC(=O)COC(=O)CC2Sc3ccccc3NC2=O)ccc1Cl (stereo not drawn)	62.2*	21.8	.	-0.2	14.3	-10.8	31.2*	37.8	9.5	4.9

Source: PubChem BioAssay (The Scripps Research Institute Molecular Screening Center)
